Our source for the IC50 values is ChEMBL document CHEMBL1143802, “Synthesis and biological evaluation of some 6-substituted purines” (Eur J Med Chem, 2007).

The test system of one experiment is Leishmania amazonensis. The experiment in a line: Antileishmanial activity against Leishmania amazonensis MHOM/Br/75/Josefa promastigotes by MTT colorimetric method. The class given is functional, organism-based. A digest of the protocol:
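Log-phase promastigotes grown at 24 °C in Warren's medium (brain heart infusion with hemin and folic acid) plus 10% fetal bovine serum. Seeded at 2 million cells/mL and preincubated 1 h at 24 °C. Compounds added in water or DMSO (up to 1% v/v), each concentration in triplicate. Incubated three days, viability read by MTT, and IC50 taken as 50% growth inhibition.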

For the next experiment, the system named is Leishmania chagasi. The experiment is described as follows: Antileishmanial activity against Leishmania chagasi MHOM/Br/74/PP75 promastigotes by MTT colorimetric method. The experiment is classed as functional, organism-based. The method in brief: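 Log-phase promastigotes kept at 24 °C in Medium 199 plus 10% fetal bovine serum. Seeded at 3 million cells/mL and held 1 h at 24 °C before compound addition in water or DMSO (up to 1% v/v). Each concentration run in triplicate over a three-day incubation. Viability measured by MTT; IC50 is the concentration giving 50% growth inhibition.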

pIC50: −log10 of the molar value.

Take `c1nc(SCCCNC2CCCCC2)c2nc[nH]c2n1`: the pIC50 with Leishmania amazonensis and in the experiment with Leishmania chagasi was less than 3.64 throughout.

`NCCSCCCSc1ncnc2[nH]cnc12`: the pIC50 with Leishmania amazonensis is 4.30; with Leishmania chagasi it was less than 3.64.

For `O=C(O)CSc1ncnc2[nH]cnc12`, the pIC50 with Leishmania amazonensis is 4.41; with Leishmania chagasi it was less than 3.64.

Take `O=C1c2ccccc2C(=O)N1CCCCSc1ncnc2[nH]cnc12`: the pIC50 in the experiment with Leishmania amazonensis and in the experiment on Leishmania chagasi was less than 3.64 each time.

On to `ClCCCSc1ncnc2[nH]cnc12`, for which the pIC50 was 4.30 in the experiment on Leishmania amazonensis and less than 3.64 with Leishmania chagasi.

With `CO[C@@H]1O[C@H](CSc2ncnc3[nH]cnc23)[C@H]2OC(C)(C)O[C@@H]12`, the pIC50 in the experiment with Leishmania amazonensis and in the experiment with Leishmania chagasi was less than 3.64 each time.

For `NCCNCCCSc1ncnc2[nH]cnc12`, the pIC50 with Leishmania amazonensis and in the experiment on Leishmania chagasi was less than 3.64 each time.

For `CC1(C)O[C@H]2[C@@H](O1)[C@@H](CSc1ncnc3[nH]cnc13)O[C@@H]1OC(C)(C)O[C@@H]12`, the pIC50 in the experiment with Leishmania amazonensis and in the experiment on Leishmania chagasi was less than 3.64 throughout.

On to `CO[C@@H]1O[C@H](CSc2ncnc3[nH]cnc23)[C@@H](O)[C@H]1O`, for which the pIC50 was 4.54 in the experiment on Leishmania amazonensis and less than 3.64 in the experiment on Leishmania chagasi.

On to `CCOC(=O)CSc1ncnc2[nH]cnc12`, for which the pIC50 in the experiment with Leishmania amazonensis and in the experiment on Leishmania chagasi was less than 3.64 each time.

With `CC1(C)O[C@H]2[C@H]3OC(C)(C)O[C@]3(CSc3ncnc4[nH]cnc34)OC[C@H]2O1`, the pIC50 in the experiment on Leishmania amazonensis and in the experiment with Leishmania chagasi was less than 3.64 throughout.

On to `C[C@@H]1[C@H](O)[C@@H](C)/C=C/C=C/C=C/C=C/C=C/C=C/C=C/[C@H](O[C@@H]2O[C@H](C)[C@@H](O)[C@H](N)[C@@H]2O)C[C@@H]2O[C@](O)(C[C@@H](O)C[C@@H](O)[C@H](O)CC[C@@H](O)C[C@@H](O)CC(=O)O[C@H]1C)C[C@H](O)[C@H]2C(=O)O` [AMPHOTERICIN B], for which the negative logarithm of the IC50 (pIC50) in the experiment on Leishmania amazonensis was 6.05; in the experiment on Leishmania chagasi, 5.72.

Regarding `Sc1ncnc2nc[nH]c12` [MERCAPTOPURINE ANHYDROUS], the pIC50 with Leishmania amazonensis and with Leishmania chagasi was less than 3.64 in each case.

As a reminder, the pIC50 is the negative decadic logarithm of the IC50, by convention in mol/L. A lower pIC50 goes with a high IC50.
